The target in data set [1] is T1, Sphingosine 1-phosphate receptor 1 (Homo sapiens, UniProt P21453). Kind of data set: Agonist activity at human S1P1 receptor expressed in HEK293 cells assessed as inhibition of forskolin-stimulated cAMP production after 1 hr by HTRF assay. Type of data set: functional, cell-based. The method in brief: (§1)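 Human S1P₁ cAMP HTRF read-out; each EC₅₀ is the mean of three or more replicates.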
A general note: Cyclic AMP is a second messenger, typically raised through Gs and lowered through Gi signalling.

The target in data set [2] is T1, Sphingosine 1-phosphate receptor 1. Nature of the data set: Agonist activity at human S1P1 receptor. It counts as functional. In short, it runs like this:
as §1

For data set [3] the target is unchanged. Nature of the data set: Agonist activity at recombinant human S1P1 receptor expressed in HEK293 cells after 2 hrs by beta-arrestin assay. It counts as functional, cell-based.
Data set [4] deals with Mus musculus. Nature of the data set: Immunomodulatory activity BALB/C mouse assessed as induction of lymphopenia at 0.3 to 3 mg/kg, po after 8 hrs. It counts as functional, organism-based. The method in brief: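 Male BALB/c mice were dosed orally at 0.3, 1.0 or 3.0 mg/kg, or with vehicle (0.5% methylcellulose in water). Blood lymphocytes were followed over time post-dose (mean ± SD). Observed values were fitted with an indirect PK/PD model.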

Data set [5] is described as follows: Half life in human. It counts as ADME, organism-based. To be noted: in vivo.
Data set [6] is described as follows: Aqueous solubility of the compound. Type of data set: physicochemical. To be noted: buffer.
Data set [7] relates to Mus musculus. Kind of data set: Immunomodulatory activity BALB/C mouse assessed as induction of lymphopenia at 1 mg/kg, po after 5 hrs. More on the design: dose 1 mg/kg. Type of data set: functional, organism-based. In short, it runs like this: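 Male BALB/c mice were given a single oral dose of 1.0 mg/kg or vehicle (0.5% methylcellulose). Blood lymphocytes were counted at one time point, 5 h post-dose, with n = 6 per dose group (mean ± SD). Lowering was judged relative to the vehicle group.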

Active and inactive are the calls of the source.

T1 sequence (P21453 whole entry): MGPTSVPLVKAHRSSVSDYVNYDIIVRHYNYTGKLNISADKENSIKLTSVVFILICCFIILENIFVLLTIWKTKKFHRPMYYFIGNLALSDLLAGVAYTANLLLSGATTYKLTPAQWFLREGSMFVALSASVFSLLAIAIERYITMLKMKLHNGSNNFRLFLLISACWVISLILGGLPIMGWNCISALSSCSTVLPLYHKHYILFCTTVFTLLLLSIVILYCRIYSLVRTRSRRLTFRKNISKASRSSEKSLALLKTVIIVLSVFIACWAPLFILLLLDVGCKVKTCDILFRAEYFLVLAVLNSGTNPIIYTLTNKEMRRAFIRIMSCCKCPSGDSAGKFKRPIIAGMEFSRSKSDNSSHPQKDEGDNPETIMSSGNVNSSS

In general, EC50 refers to the concentration giving half of the maximal effect. Take `CCOC(=O)CCn1ncc2cc(-c3noc(-c4cc(C(F)(F)F)cc(C(F)(F)F)c4)n3)ccc21`: the concentration giving a half-maximal response (EC50) in data set [1] was over 100 nM.
For the molecule `N#Cc1cc(-c2nc(-c3ccc4c(c3)CCN4C(=O)CCC(=O)O)no2)ccc1OC1CCCC1`, the EC50 in data set [1] was 18 nM.
In data set [2], `CCN(c1ccc2[nH]ncc2c1)S(=O)(=O)c1cc(C(F)(F)F)cc(C(F)(F)F)c1` returned a concentration for a half-maximal effect (EC50) of 372 nM.
Regarding `COc1ccc(-c2nc(-c3ccc4c(c3)CCN4C(=O)CCC(=O)O)no2)cc1C#N`, the concentration giving a half-maximal response (EC50) in data set [1] stood at 6.3 nM.
Still for that read-out and setting: as for `COc1ccc(-c2nc(-c3ccc4c(c3)CCN4C(=O)CCC(=O)O)no2)cc1Cl`, the figure is 11 nM; as for `O=C(O)CC(=O)N1CCc2cc(-c3noc(-c4cc(C(F)(F)F)cc(C(F)(F)F)c4)n3)ccc21`, 102 nM.
Take `CCc1ccc(-c2nc(-c3ccc4c(c3)CCN4C(=O)CCC(=O)O)no2)cc1C(F)(F)F`: the half-maximal effective concentration (EC50) in data set [1] is 2.7 nM.
Same read-out and setting: as for `COc1ccc(-c2nc(-c3ccc4c(c3)CCN4C(=O)CCC(=O)O)no2)cc1OC(F)(F)F`, the figure is 1 nM; as for `O=C(O)CCCC(=O)N1CCc2cc(-c3noc(-c4cc(C(F)(F)F)cc(C(F)(F)F)c4)n3)ccc21`, 6.6 nM.
For `COC(=O)CCCCn1cc2cc(-c3noc(-c4cc(C(F)(F)F)cc(C(F)(F)F)c4)n3)ccc2n1`, the EC50 in data set [1] came to 297 nM.
Consider `CC(C)Oc1ccc(-c2nc(-c3ccc4c(c3)CCN4C(=O)CCC(=O)O)no2)cc1C#N`, for which the EC50 in data set [1] was found to be 1.1 nM; in data set [3], 6.8 nM. In the data set on Mus musculus [4], the result was Active.
On to `CC(C)Oc1ccc(-c2nc(-c3ccc4c(c3)CCN4C(=O)CCC(=O)O)no2)cc1Br`, for which the concentration for a half-maximal effect (EC50) in data set [1] stood at 4 nM.
On the same count and under the same terms, as for `O=C(O)CCC(=O)N1CCc2cc(-c3noc(-c4ccc(OC(F)(F)F)cc4)n3)ccc21`, the figure is 68 nM.
In general, half-life refers to the time needed for the level to fall by half in the phase considered. Low readings indicate rapid decline, high ones slow decline. On to `CCCCCCCCc1ccc(CCC(N)(CO)CO)cc1.Cl` [FINGOLIMOD HYDROCHLORIDE], for which, in data set [5], the half-life is 144 h.
As for `O=C(O)CCC(=O)N1CCc2cc(-c3noc(-c4ccc(-c5cccs5)c(C(F)(F)F)c4)n3)ccc21`, the EC50 in data set [1] worked out at 1.3 nM.
Turning to `FC(F)(F)c1cc(-c2nc(-c3ccc4[nH]ncc4c3)no2)cc(C(F)(F)F)c1`, the EC50 came out at 9.4 nM in data set [2] and 7.2 nM in data set [1].
`FC(F)(F)c1cc(-c2nc(-c3ccc4[nH]ccc4c3)no2)cc(C(F)(F)F)c1`: in data set [1], the concentration for a half-maximal effect (EC50) is 75 nM.
The same measure, in the same setting: as for `O=C(O)CCC(=O)n1ccc2cc(-c3noc(-c4cc(C(F)(F)F)cc(C(F)(F)F)c4)n3)ccc21`, the figure is 41 nM.
As to `O=C(O)CCC(=O)N1CCc2cc(-c3noc(-c4ccc(C5CCCC5)c(Cl)c4)n3)ccc21`, in data set [1], the EC50 is 0.82 nM.
Take `COc1ccc2c(c1)CCN(c1noc(-c3cc(C(F)(F)F)cc(C(F)(F)F)c3)n1)C2`: in data set [1], the EC50 is 1 nM.
For the molecule `O=C(O)CCCCn1cc2cc(-c3noc(-c4cc(C(F)(F)F)cc(C(F)(F)F)c4)n3)ccc2n1`, the EC50 in data set [1] came to 4.2 nM.
The same measure, in the same setting: as for `FC(F)(F)c1cc(-c2nc(-c3ccc4c(c3)CCN4)no2)cc(C(F)(F)F)c1`, the figure is 37 nM; as for `O=C(O)COc1ccc2c(c1)CCN(c1noc(-c3cc(C(F)(F)F)cc(C(F)(F)F)c3)n1)C2`, 54 nM; as for `COc1cc(-c2nc(-c3ccc4c(c3)CCN4C(=O)CCC(=O)O)no2)ccc1OC(F)F`, 1.5 nM.
On the same count and under the same terms, as for `COc1ccc(-c2nc(-c3ccc4c(c3)CCN4C(=O)CCC(=O)O)no2)cc1C`, the figure is 18 nM; as for `O=C(O)CCn1ncc2cc(-c3noc(-c4cc(C(F)(F)F)cc(C(F)(F)F)c4)n3)ccc21`, 9.8 nM.
`O=C(O)CCCn1ncc2cc(-c3noc(-c4cc(C(F)(F)F)cc(C(F)(F)F)c4)n3)ccc21`: the 50% effective concentration (EC50) in data set [1] stood at 4.9 nM.
Still for that read-out and setting: as for `COc1ccc(-c2nc(-c3ccc4c(c3)CCN4C(=O)CCC(=O)O)no2)cc1C(F)(F)F`, the figure is 11 nM; as for `COc1cc(C#N)cc(-c2nc(-c3ccc4c(c3)CCN4C(=O)CCC(=O)O)no2)c1`, 10.3 nM.
Take `O=C(O)CCCn1ncc2c1CCN(c1noc(-c3cc(C(F)(F)F)cc(C(F)(F)F)c3)n1)C2`: in data set [1], the concentration for a half-maximal effect (EC50) amounted to 369 nM.
On the same count and under the same terms, as for `FC(F)(F)c1cc(-c2nc(N3CCc4[nH]cnc4C3)no2)cc(C(F)(F)F)c1`, the figure is 406 nM; as for `FC(F)(F)c1cc(-c2nc(N3CCc4[nH]ncc4C3)no2)cc(C(F)(F)F)c1`, 24 nM.
Usually solubility stands for the concentration that dissolves in the medium under given conditions. High values mean a readily soluble substance, low ones a poorly soluble substance. In the case of `N[C@@H](CC(=O)N1CCc2cc(-c3noc(-c4cc(C(F)(F)F)cc(C(F)(F)F)c4)n3)ccc21)C(=O)O`, the 50% effective concentration (EC50) in data set [1] is 1.63 nM. Besides, in data set [6], the solubility was under 10 µg/mL.
Take `O=C(O)CCc1nc2cc(-c3noc(-c4cc(C(F)(F)F)cc(C(F)(F)F)c4)n3)ccc2[nH]1`: the outcome in the data set with Mus musculus [7] was inactive. For the same molecule, the EC50 in data set [1] turned out to be 1.2 nM.
Molecule `C=CCN(c1ccccc1)S(=O)(=O)c1cc(Cl)cc(Cl)c1` returned a concentration giving a half-maximal response (EC50) in data set [2] of 6.7 nM.
Consider `CC[C@H](C)Oc1ccc(-c2nc(-c3ccc4c(c3)CCN4C(=O)CCC(=O)O)no2)cc1Cl`, for which the concentration giving a half-maximal response (EC50) in data set [1] was 45 nM.
On the same count and under the same terms, as for `O=C(O)CCN1CCc2cc(-c3noc(-c4cc(C(F)(F)F)cc(C(F)(F)F)c4)n3)ccc21`, the figure is 6.1 nM; as for `FC(F)(F)c1cc(-c2nc(-c3ccc4[nH]cnc4c3)no2)cc(C(F)(F)F)c1`, 4.3 nM; as for `CCc1ccc(-c2nc(-c3ccc4c(c3)CCN4C(=O)CCC(=O)O)no2)cc1S(C)(=O)=O`, 38 nM.
On the same count and under the same terms, as for `O=C(O)CCC(=O)N1CCc2cc(-c3noc(-c4ccc(Cl)c(OC(F)(F)F)c4)n3)ccc21`, the figure is 5.3 nM.

(Values after ChEMBL document CHEMBL1914334, “Discovery and characterization of potent and selective 4-oxo-4-(5-(5-phenyl-1,2,4-oxadiazol-3-yl)indolin-1-yl)butanoic acids as S1P₁ agonists” (Bioorg Med Chem Lett, 2011).)
